Laboratory results reported in publication PMC5420486 (Clinical cancer research : an official journal of the …, 2016).
“Also recorded” adds a separate entry of the source.

Tests used:
[1] = system: Asian patients with advanced HCC; experiment: Phase I dose-escalation, standard 3+3 design; format: in vivo
[2] = system: patients with advanced HCC; experiment: Safety assessment: adverse events graded by CTCAE v3.0; format: in vivo, human; conditions: for Diarrhoea: treatment-related AE
[3] = system: advanced hepatocellular carcinoma (HCC) patients; experiment: Anti-tumor activity and survival; format: in vivo, human
[4] = Plasma pharmacokinetics, noncompartmental analysis; format: in vivo, human; conditions: for Tmax: human, plasma, oral
How it was run: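 Patients were dosed orally once daily. Blood was drawn within 60 minutes predose and at 1, 2, 3, 4, 6, 8 and 24 h post dose on days 1 and 15, in both escalation and expansion cohorts. Cmax, Tmax, AUC0-24, AUC0-∞, T1/2, C24 and CL/F were derived from plasma test compound concentrations by noncompartmental analysis.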

[5] = system: advanced HCC patients; experiment: Pharmacogenomic and exploratory biomarker subgroup analyses of TTP; format: in vivo, human; conditions: 30 mg QD
How it was run: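 Advanced HCC patients took oral test compound once daily. For genotyping, venous blood DNA was typed at 20 SNPs in 14 candidate genes by Sanger sequencing or TaqMan assays. Circulating markers, including IL6, were measured by Searchlight at baseline (day 1). TTP ran from drug start to documented progression or death. Genotype was tested by time-to-event models with score (log-rank) test, unadjusted. Biomarkers were tested by proportional hazards regression, univariate and covariate-adjusted.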

[6] = system: patients with other solid tumors; conditions: other tumor types, predominantly non-Asian populations; cited from earlier work
[7] = system: Asia-Pacific patients with HCC; conditions: cited from earlier work
[8] = 30 mg QD, RECIST population (n=38)
[9] = 30 mg QD, mRECIST population (n=35)

## COc1cc2c(Oc3ccc(NC(=O)C4(C(=O)Nc5ccc(F)cc5)CC4)cc3F)ccnc2cc1OCCCN1CCOCC1 [foretinib]
[1]; Asian patients with advanced HCC, oral, first-line
  maximum tolerated dose (MTD): 30 mg QD
[1]; in vivo
  dose-limiting toxicities (DLTs): no DLTs
[2]; 30 mg
  fatal events: three
  relation of fatal events to study treatment: none of these events were considered related to study treatment
[2]; 30 mg QD
  dose reductions due to an AE: no patients; also recorded: no dose reductions
[2]; 30 mg QD, N=39, all patients
  Abdominal pain: 5 (12·8) n (%)
  Cough: 6 (15·4) n (%)
  Hypoalbuminaemia: 7 (17·9) n (%)
  Insomnia: 6 (15·4) n (%)
  Diarrhoea: 6 (15·4) n (%)
[2]; 30 mg QD, N=39, grade 3
  Abdominal pain: 3 (7·7) n (%)
  Cough: 0 n (%)
  Hypoalbuminaemia: 5 (12.8) n (%)
  Insomnia: 1 (2.6) n (%)
  Diarrhoea: 0 n (%)
[2]; 30 mg QD, N=39, grade 4
  Abdominal pain: 0 n (%)
  Cough: 0 n (%)
  Hypoalbuminaemia: 0 n (%)
  Insomnia: 0 n (%)
  Oedema peripheral: 1 (2.6) n (%)
  Diarrhoea: 0 n (%)
[3]; 30 mg QD
  median time to progression (TTP): 4.2 months
[3]; [8]
  Disease stabilization rate: 24 (63·2) n (%)
  Objective response rate: 3 (7·9) n (%)
  Patients achieving best overall response: Complete response: 0 n (%)
  Patients achieving best overall response: Disease progression: 14 (36.8) n (%)
  Patients achieving best overall response: Partial response: 3 (7.9) n (%)
  Patients achieving best overall response: Stable disease: 21 (55.3) n (%)
[3]; 30 mg QD, all enrolled patients treated at the MTD (N=39), Kaplan-Meier
  median overall survival (OS): 15.7 months
[3]; 30 mg QD, mRECIST
  Disease stabilization rate: 82.9%
  median duration of response: 7.6 months
[3]; [9]
  Disease stabilization rate: 29 (82·9) n (%)
  Objective response rate: 8 (22·9) n (%)
  Patients achieving best overall response: Complete response: 0 n (%)
  Patients achieving best overall response: Disease progression: 6 (17·1) n (%)
  Patients achieving best overall response: Partial response: 8 (22·9) n (%)
  Patients achieving best overall response: Stable disease: 21 (60·0) n (%)
[3]; 30 mg QD, mRECIST, 35 evaluable patients
  objective response rate (ORR): 22.9%
[3]; 30 mg QD, patients with baseline AFP ≥200 ng/mL (n=15), mRECIST population
  Patients achieving ≥50% reduction from baseline AFP: 7 (46·7) n (%)
[3]; 30 mg, baseline AFP ≥ 200 ng/mL
  patients with a 50% decrease from baseline AFP at at least one time point: 46.7%
[3]; 30 mg, mRECIST
  patients achieving a PR: eight
[4]; 30 to 45 mg, day 15
  dose-proportionality assessment: dose proportionality was not achieved
[4]; day 15, N=6, interpret with caution
  oral clearance (CL/F), 45-mg dose compared with 30-mg dose: 50 % higher
[4]
  Tmax: 3 to 3.5 h
[4]; 30 mg
  Tmax: 3 h
[5]; one or no copy of NR1I3/CAR CAT haplotype
  median TTP: ≈ 6 months
[5]; two copies of NR1I3/CAR CAT haplotype
  median TTP: ≈ 2 months
[6]
  previously reported MTD: 60 mg QD

## CNC(=O)c1cc(Oc2ccc(NC(=O)Nc3ccc(Cl)c(C(F)(F)F)c3)cc2)ccn1 [sorafenib]
[7]; Asia-Pacific patients with HCC
  patients requiring dose reduction: 30.9%
[7]; pivotal Asia-Pacific sorafenib study
  median OS: 6.5 months
